Measured values reported in ChEMBL document CHEMBL4680088, “Highly Effective Dual-Function Near-Infrared (NIR) Photosensitizer for Fluorescence Imaging and Photodynamic Therapy (PDT) of Cancer” (J Med Chem, 2016).
Calls of active or inactive are those of the source. No cut-off for these calls is given here.

Columns and labels:
[1] = Photosensitizing activity in mouse Colon 26 cells assessed as induction of STAT3 cross-linking at 15 nM incubated for 24 hrs followed exposure to irradiation at 797 nm light (3 J/cm2) by Western blotting analysis
[2] = Photosensitizing activity in mouse Colon 26 cells assessed as induction of STAT3 cross-linking at 250 nM incubated for 24 hrs followed exposure to irradiation at 797 nm light (3 J/cm2) by Western blotting analysis
[3] = test system: Colon 26; experiment: Photodynamic therapy against […] cells assessed as reduction in cell viability at 0.1 to 0.4 uM incubated for 24 hrs followed by exposure to 0.25J/cm2 irradiation by MTT assay; format: functional, cell-based; conditions: dose 0.1-0.4 µM
Summary of the method: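 Murine Colon 26 cells (3600/well) exposed to a range of photosensitizer concentrations for 24 h, then irradiated at 787 nm, 0.25 J/cm2 (3.2 mW/cm2). MTT readout 48 h after light. Percent survival taken relative to untreated cells after blank subtraction. Experiments done in triplicate.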

[4] = Drug uptake in tumor of BALB/c mouse xenografted with […] cells at 0.25 umol/kg, iv measured at 24 hrs by fluorescence imaging; format: ADME, organism-based, Neoplasm; conditions: in vivo, dose 0.25 µmol/kg
Summary of the method: (§1)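 Subcutaneous Colon 26 tumors (~50 mm3) on the shoulder of BALB/c mice, 3 mice/group. Photosensitizer 0.25 μmol/kg iv in 1% Tween 80/D5W. Under isoflurane, Maestro spectral imaging used the Deep Red filter set (Ex 671–705 nm, Em 750 nm long-pass, 2 s exposure). Images taken at 4, 8, 12, 24 and 48 h; unmixed tumor signal quantified.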

[5] = test system: Colon 26 (mouse); experiment: Drug uptake in tumor of BALB/c mouse xenografted with mouse Colon 26 cells at 0.25 umol/kg, iv measured after 24 hrs followed by exposure to 787 nm light and stoppage of irradiation at regular intervals up to 30 mins by fluorescence imaging based IVIS spectrum-CT method; conditions: in vivo, at 0.25 µmol/kg
[6] = (§2) Photodynamic therapy against […] cells xenografted in BALB/c mouse assessed as reduction tumor volumes by measuring tumor cure response at 0.25 umol/kg, iv exposed to laser light at 787 nm at a dose of 135 J/cm2 and 35 mW/cm2 after 24 hrs post dose measured at day 60 post dose; format: functional; set-up: scale not given: the % may be the effect or the level left; conditions: dose 0.25 µmol/kg; time 60 day
[7] = Drug uptake in tumor of BALB/c mouse xenografted with mouse 4T1 cells at 0.25 umol/kg, iv measured after 24 hrs by fluorescence imaging based IVIS spectrum-CT method; format: ADME, organism-based, BALB/c m, Neoplasm; conditions: in vivo, dose 0.25 µmol/kg
Summary of the method: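 BALB/c mice (3/group) were given 4T1-luc cells iv to seed lung tumors, and bioluminescence was imaged at day 9. Photosensitizer 0.25 μmol/kg iv, then fluorescence imaging at 24 h on IVIS Spectrum-CT (Ex 785 nm, Em >830 nm). The fluorescence image was merged with bioluminescence.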

[8] = Skin phototoxicity in BALB/c mouse assessed as foot response at 0.25 umol/kg, iv after 24 to 96 hrs post dose followed by mouse restrainment and one hind foot illumination with solar light for 30 mins; format: organism-based, BALB/c m; conditions: in vivo, 0.5 h, time 24-96 hrs, dose 0.25 µmol/kg
Summary of the method: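 Non-tumor BALB/c mice given photosensitizer 0.25 μmol/kg iv. At 24, 48, 72 or 96 h (3 mice/group), one hind foot was illuminated for 30 min; the other foot served as control. Edema, erythema, epilation and desquamation scored 0 (normal) to 3 (loss of foot), followed for 4 more days.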

[9] = Stability in mouse Colon 26 cells culture media assessed as hydrolysis of methyl ester to carboxylic acid incubated for 24 hrs by TLC analysis; conditions: colon 26, 24 h
[10] = Photosensitizing activity in mouse Colon 26 cells assessed as induction of STAT3 cross-linking at 60 nM incubated for 24 hrs followed exposure to irradiation at 797 nm light (3 J/cm2) by Western blotting analysis
[11] = Drug uptake in tumor of BALB/c mouse xenografted with […] cells at 0.25 umol/kg, iv measured after 24 by fluorescence imaging; format: ADME, organism-based, Neoplasm; conditions: in vivo, 24 h, dose 0.25 µmol/kg
Summary of the method: as §1

[12] = test system: Colon 26; experiment: Photodynamic therapy against […] cells xenografted in BALB/c mouse assessed as reduction tumor volumes by measuring tumor response at 0.25 umol/kg, iv exposed to laser light at 787 nm at a dose of 135 J/cm2 and 35 mW/cm2 after 48 hrs post dose measured at day 60 post dose; format: functional, organism-based; conditions: dose 0.25 µmol/kg, time 60.0 day
[13] = Photosensitizing activity in mouse Colon 26 cells assessed as induction of STAT3 cross-linking at 125 nM incubated for 24 hrs followed exposure to irradiation at 797 nm light (3 J/cm2) by Western blotting analysis
[14] = Photosensitizing activity in mouse Colon 26 cells assessed as induction of STAT3 cross-linking at 30 nM incubated for 24 hrs followed exposure to irradiation at 797 nm light (3 J/cm2) by Western blotting analysis
[15] = test system: Mus musculus; experiment: Photosensitizing activity in BALB/c mouse implanted with mouse Colon 26 cells assessed as induction of STAT3 cross-linking at 0.47 umol/kg, iv for 24 hrs followed by exposure to laser light at 787 nm by Western blotting analysis; conditions: BALB/c m, dose 0.47 µmol/kg
[16] = test system: Colon 26; experiment: as §2; format: functional; conditions: dose 0.25 µmol/kg, time 60.0 day
[17] = test system: Colon 26; experiment: Photodynamic therapy against […] cells assessed as reduction in cell viability at 0.025 uM incubated for 24 hrs followed by exposure to light at 787 nm in the range of 0-1.0 J/cm2 irradiation by MTT assay; format: functional, cell-based
Summary of the method: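 Murine Colon 26 cells (3600/well) exposed to 0.025 μM photosensitizer for 24 h. Irradiated at 787 nm from a tunable dye laser, 0–1.0 J/cm2 at 3.2 mW/cm2. MTT added 48 h after light. Blank-subtracted OD divided by untreated OD for each light dose gave percent survival. Single experiment in triplicate.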

[18] = Drug uptake in tumor of BALB/c mouse xenografted with […] cells at 1 umol/kg, iv measured after 24 to 48 hrs using 14C-labeled cpd by scintillation counting method; format: ADME, organism-based, Neoplasm; conditions: in vivo, time 24-48 hrs, dose 1 µmol/kg
Summary of the method: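 Colon 26 tumor-bearing BALB/c mice (~50 mm3) received 14C-labeled compound 1.0 μmol/kg iv (0.1 μCi/mouse), 3 mice/time point. Mice euthanized at 24, 48 and 72 h; tumor and muscle removed, weighed and solubilized overnight at 50 °C. Radioactivity counted; results given as mean cpm/g tissue ± SD.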

[19] = Drug uptake in tumor of BALB/c mouse xenografted with […] cells at 0.25 umol/kg, iv measured after 4 hrs by fluorescence imaging; format: ADME, organism-based, Neoplasm; conditions: in vivo, dose 0.25 µmol/kg
Summary of the method: as §1

[20] = test system: Colon 26; experiment: Photodynamic therapy against […] cells xenografted in BALB/c mouse assessed as reduction tumor volumes by measuring tumor response at 0.25 umol/kg, iv exposed to laser light at 787 nm at a dose of 135 J/cm2 and 35 mW/cm2 after 12 hrs post dose measured at day 60 post dose; format: functional, organism-based; conditions: dose 0.25 µmol/kg, time 60.0 day

| Drug uptake [4] | SMILES | Activity [1] [%] | Activity [2] [%] | Activity [3] | Activity [10] [%] | Activity [12] | Activity [13] [%] | Activity [14] [%] | Activity [15] | Activity [16] | Activity [17] | other results |
| --- | --- | --- | --- | --- | --- | --- | --- | --- | --- | --- | --- | --- |
| Active | CCCCOC(C)c1c(C)c2cc3nc(c4c5[nH]c(cc6nc(cc1[nH]2)[C@H](C)[C@H]6CC)c(C)c5C(=O)N(CCCC)C4=O)[C@@H](CCC(=O)OC)[C@@H]3C (some centres not stated) | 0.1 | 2.4 | Active | 0.5 | inactive | 1.5 | 0.2 | Active | – | – | Drug uptake [5]: 40%; Activity [6]: 80%; Drug uptake [7]: Active; Activity [8]: Non-Toxic; Stabilty [9]: Stable; Drug uptake [11]: Not Active |
| Active | CCCCO[C@@H](C)c1c(C)c2cc3nc(c4c5[nH]c(cc6nc(cc1[nH]2)[C@H](C)[C@H]6CC)c(C)c5C(=O)N(CCCC)C4=O)[C@@H](CCC(=O)OC)[C@@H]3C | – | – | – | – | – | – | – | – | Active | Active | – |
| – | CCCCN1C(=O)c2c3nc(cc4[nH]c(cc5nc(cc6[nH]c2c(c6C)C1=O)[C@H](CC)[C@H]5C)c(C(C)O[14CH2]CCC)c4C)[C@@H](C)[C@@H]3CCC(=O)OC (some centres not stated) | – | – | – | – | – | – | – | – | – | – | Drug uptake [18]: Active |
| – | CCCCOC(C)c1c(C)c2cc3nc(c4c5[nH]c(cc6nc(cc1[nH]2)[C@H](C)[C@H]6CC)c(C)c5C(=O)N(CCCC)C4=O)[C@@H](CCC(=O)O)[C@@H]3C (some centres not stated) | 0.3 | 15 | Active | 5.8 | inactive | 9 | 1.2 | Active | – | – | Drug uptake [19]: Active; Activity [20]: inactive |
| Active | CCCCO[C@H](C)c1c(C)c2cc3nc(c4c5[nH]c(cc6nc(cc1[nH]2)[C@H](C)[C@H]6CC)c(C)c5C(=O)N(CCCC)C4=O)[C@@H](CCC(=O)OC)[C@@H]3C | – | – | – | – | – | – | – | – | Active | Active | – |
